Measured values reported in article PMC5444390 (Journal of medicinal chemistry, 2016).
One block for each compound: values may come before it.

How the values were obtained:
[1] = tested on: Her3 and wild-type B-Raf in A549 cells; experiment: Western blot for Her3 and wild-type B-Raf; type: cell-based; settings: for Her3 and wild-type B-Raf levels, control compounds: A549, 12 and 24 h, five-times the reported IC50
In short: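 Cells harvested in cold PBS, lysed in M-PER with protease/phosphatase inhibitors, 15 µg protein resolved on reducing 10% gels, transferred to PVDF, immunoblotted for Her3 and B-Raf, HRP-chemiluminescent detection.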

[2] = tested on: A549 lung cancer cell line; settings: cited from earlier work
[3] = tested on: Hsp90 client proteins (EGFR, Her2, C-Raf) and Hsp90 in MCF7 cells; experiment: Western blot for Hsp90 client proteins and Hsp90, MCF7 lysates; type: cell-based; settings: MCF7, 12 h
In short: (§1)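 MCF7 (Advanced DMEM/F12, 2 mM L-glutamine) or A549 (F12K) cells, with 10% FBS and pen/strep at 37 °C, 5% CO2. […] M-PER lysates with protease/phosphatase inhibitors, 15 µg protein on reducing 10% gels, PVDF, HRP-chemiluminescence.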

[4] = tested on: Hsp90 client proteins (EGFR, Her2, C-Raf) and Hsp90 in A549 cells; experiment: Western blot for Hsp90 client proteins and Hsp90, A549 lysates; type: cell-based; settings: for Hsp90 client levels: A549, 12 or 24 h
In short: as §1

[5] = tested on: MAPK pathway (EGFR, C-Raf, MEK, ERK, p-MEK, p-ERK) in A549 cells; experiment: Western blot for MAPK pathway proteins, p-MEK and p-ERK, A549 lysates; type: cell-based
[6] = tested on: Hsp90 luciferase refolding activity in PC3-MM2 cells; experiment: Luciferase refolding assay; type: cell-based; settings: 0–100 μM, 1 h
In short: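 Heat-denatured luciferase: luciferase-expressing PC3-MM2 cells were heated 8–12 min at 50 °C in DMEM until luminescence was 1% of initial. They were added (60,000 cells/100 µL final) to test compound, 0–100 µM, 1% DMSO final, and incubated 1 h. Luciferin/CoA/ATP reagent (tricine pH 7.8) was added and luminescence read immediately (0.5 s). Refolding was normalized to 1% DMSO = 100%. Triplicate concentrations, dose-response curves.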

[7] = tested on: A549 lung cancer cell line; experiment: Anti-proliferation; type: cell-based; settings: 0.15 μM versus 1.7 μM
[8] = biological target: wild type B-Raf / c-Raf heterodimer in A549 cells (Homo sapiens, UniProt P15056); experiment: Co-immunoprecipitation of B-Raf, A549 lysates; type: cell-based; settings: A549, 24 h, five-times IC50
Sequence of wild type B-Raf / c-Raf heterodimer in A549 cells (P15056 whole entry, one chain of several): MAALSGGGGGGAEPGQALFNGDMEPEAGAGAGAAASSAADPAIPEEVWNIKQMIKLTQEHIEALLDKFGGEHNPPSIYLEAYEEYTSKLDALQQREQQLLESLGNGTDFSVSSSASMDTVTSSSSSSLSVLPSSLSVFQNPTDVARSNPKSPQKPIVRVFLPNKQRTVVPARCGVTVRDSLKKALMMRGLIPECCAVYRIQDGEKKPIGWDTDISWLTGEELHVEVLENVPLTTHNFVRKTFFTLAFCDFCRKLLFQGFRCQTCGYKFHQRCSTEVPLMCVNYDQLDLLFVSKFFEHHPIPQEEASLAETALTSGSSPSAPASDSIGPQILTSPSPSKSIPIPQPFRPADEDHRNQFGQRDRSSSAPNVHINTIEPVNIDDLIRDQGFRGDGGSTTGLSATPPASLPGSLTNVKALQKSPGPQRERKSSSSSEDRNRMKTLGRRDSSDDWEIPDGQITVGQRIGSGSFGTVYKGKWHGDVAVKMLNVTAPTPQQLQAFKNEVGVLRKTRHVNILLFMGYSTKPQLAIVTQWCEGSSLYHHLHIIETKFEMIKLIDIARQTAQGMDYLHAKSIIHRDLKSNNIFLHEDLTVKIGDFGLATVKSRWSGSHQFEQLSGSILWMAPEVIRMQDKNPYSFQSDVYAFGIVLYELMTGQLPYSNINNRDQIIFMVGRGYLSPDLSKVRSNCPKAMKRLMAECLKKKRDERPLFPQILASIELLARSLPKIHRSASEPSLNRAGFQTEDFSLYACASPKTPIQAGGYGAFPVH

[9] = tested on: p-Akt and total Akt in A549 cells; experiment: Western blot for p-Akt and total Akt, A549 lysates; type: cell-based; settings: A549, 2 to 12 h (Supplementary Figure 2)
[10] = tested on: Hsp90 client proteins and Hsp90; experiment: Western blot for clients and Hsp90 with geldanamycin; type: cell-based; settings: Supplementary Figure 1
[11] = A549, 750 nM, 2 to 12 h, vs vehicle

SMILES: N#Cc1c(Oc2ccc(F)c(NC(=O)Cc3cccc(C(F)(F)F)c3)c2)ccc2nc(NC(=O)C3CC3)sc12 [TAK-632]
Her3 and wild-type B-Raf levels, control compounds [1]: remained unaffected | IC50 ([2]; read-out: IC50 value against A549 (reported), A549 lung cancer cell line): 1.7 µM

SMILES: CCCS(=O)(=O)Nc1ccc(F)c(C(=O)c2c[nH]c3ncc(-c4ccc(Cl)cc4)cc23)c1F [vemurafenib]
Her3 and wild-type B-Raf levels, control compounds [1]: little effect | Activity against the A549 cell line ([2]; A549 expresses only wild-type B-Raf): relatively inactive

SMILES: Cc1c(OC2CCN(C)CC2)ccc2cc(NC(=O)Nc3ccccc3)c(=O)oc12 [Compound 1, 1-(8-methyl-7-((1-methylpiperidin-4-yl)oxy)-2-oxo-2H-chromen-3-yl)-3-phenylurea]
Hsp90 client levels (EGFR, Her2, C-Raf) ([3]; high concentration (five-times IC50), vs vehicle): decreased levels | Hsp90 levels ([3]; low and high concentrations): comparable to vehicle | Hsp90 client levels (EGFR, Her2, C-Raf) ([4]; A549, 12 h, high concentration (five-times IC50), vs vehicle): decreased levels | Hsp90 levels ([4]; A549, 12 h, low and high concentrations): comparable to vehicle

SMILES: COc1cccc(-c2cccc(NC(=O)Nc3cc4ccc(OC5CCN(C)CC5)c(C)c4oc3=O)c2)c1 [Compound 5, 1-(3′-methoxy-[1,1′-biphenyl]-3-yl)-3-(8-methyl-7-((1-methylpiperidin-4-yl)oxy)-2-oxo-2H-chromen-3-yl)urea]
Hsp90 client levels ([4]; five-times IC50): did not result in decreased client levels | p-MEK levels ([5]; A549, 12 and 24 h, five-times IC50): unchanged | p-ERK levels ([5]; A549, 12 h, five-times IC50): decreased | p-ERK levels ([5]; A549, 24 h, five-times IC50): comparable to vehicle | p-MEK and p-ERK levels ([5]; A549, 24 h, five-times IC50): reestablished

IC50 of 2 relative to IC50 of TAK-632 [7]: one tenth | Dimerization of wild type B-Raf and c-Raf (co-immunoprecipitation) [8]: does not result in dimerization
SMILES: COc1cccc(-c2cc(NC(=O)Nc3cc4ccc(OC5CCN(C)CC5)c(C)c4oc3=O)ccc2OC)c1 [Compound 2, 1-(3′,6-dimethoxy-[1,1′-biphenyl]-3-yl)-3-(8-methyl-7-((1-methylpiperidin-4-yl)oxy)-2-oxo-2H-chromen-3-yl)urea]
Hsp90 client protein levels ([3]; low (half IC50) and high (five-times IC50) concentrations): unchanged | Hsp90 client protein levels ([4]; A549, 12 h, low (half IC50) and high (five-times IC50) concentrations): unchanged | Her3 and wild-type B-Raf levels ([1]; A549, 24 h, five-times IC50): comparable to vehicle | Inhibition of firefly luciferase re-maturation [6]: does not inhibit | p-Akt and total Akt levels [9]: unaffected | EGFR and C-Raf levels [5, 11]: remained constant | Total MEK and ERK levels [5, 11]: remained constant | p-MEK levels ([5]; A549, 750 nM, 12 h): undetectable | p-MEK and p-ERK levels ([5]; A549, 12 h, high concentration (five-times IC50, 750 nM)): significantly lower levels | p-MEK and p-ERK levels ([5]; A549, 12 h, low concentration (half IC50, 70nM)): little effect | p-MEK and p-ERK levels ([5]; A549, 24 h, 750 nM): only slightly increased compared to 12 hours

SMILES: Cc1c(OC2CCN(C)CC2)ccc2cc(NC(=O)Nc3cccc(-c4ccccc4)c3)c(=O)oc12 [Compound 3, 1-([1,1′-biphenyl]-3-yl)-3-(8-methyl-7-((1-methylpiperidin-4-yl)oxy)-2-oxo-2H-chromen-3-yl)urea]
Hsp90-dependent client protein levels ([4]; A549, 24 h, five-times IC50): decreased levels | Hsp90 levels ([4]; A549, 24 h, five-times IC50): constant levels

SMILES: COc1ccc(NC(=O)Nc2cc3ccc(OC4CCN(C)CC4)c(C)c3oc2=O)cc1-c1ccccc1 [Compound 4, 1-(6-methoxy-[1,1′-biphenyl]-3-yl)-3-(8-methyl-7-((1-methylpiperidin-4-yl)oxy)-2-oxo-2H-chromen-3-yl)urea]
Hsp90 client levels ([4]; five-times IC50): did not result in decreased client levels | p-MEK and pERK levels ([5]; A549, 12 h, five-times IC50, vs vehicle): decreased | p-MEK and p-ERK levels ([5]; A549, 24 h, five-times IC50): reestablished

SMILES: COC1=C2C[C@@H](C)C[C@H](OC)[C@H](O)[C@@H](C)/C=C(\C)[C@H](OC(N)=O)[C@@H](OC)/C=C\C=C(/C)C(=O)NC(=CC1=O)C2=O [geldanamycin (GDA), geldanamycin]
Hsp90 client levels [10]: decreased client levels | Cellular levels of Hsp90 ([10]; at concentrations that decreased clients): increased cellular levels of Hsp90

SMILES: CNC(=O)c1cc(Oc2ccc(NC(=O)Nc3ccc(Cl)c(C(F)(F)F)c3)cc2)ccn1 [sorafenib]
Her3 levels ([1]; A549, sorafenib at five-times the reported IC50 (14 μM), 12 and 24 h): time-dependent increase
